Active and inactive are the calls of the source. The rule behind the calls is not given here.
What was measured:
Human alphaherpesvirus 1 = assay: Antiviral activity against Herpes simplex virus 1 HF assessed as inhibition of virus-induced cytopathogenicity; type: functional, organism-based
Outline: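 Cytopathogenic effect of HSV-1 strain HF was scored in infected cell cultures exposed to the nucleoside. The procedure was a modified Ehrlich method, as run in earlier work.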

P388 = assay: Cytotoxicity against mouse P388 cells after 72 hrs by hemocytometer-based cell counting method; type: functional; details: P388, 72 h, read-out: LD50 (the source's name)
Outline: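 P-388 mouse lymphoid leukemia cells grown in tissue culture with the nucleoside present; cytotoxicity expressed as the LD50 concentration in µg/mL.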

Row | Structure (SMILES) | Activity (Human alphaherpesvirus 1) | CC50 (P388) [µg/mL]
1 | N[C@H]1[C@@H](O)[C@H](n2cnc(C(=O)NO)n2)O[C@@H]1CO | inactive | > 100
2 | N/N=C(/N)c1ncn([C@@H]2O[C@H](CO)[C@@H](N)[C@H]2O)n1 | inactive | > 100
3 | NC(=O)c1ncn([C@@H]2O[C@H](CO)[C@@H](N)[C@H]2O)n1 | inactive | > 100
4 | N/C(=N/O)c1ncn([C@@H]2O[C@H](CO)[C@@H](N)[C@H]2O)n1 | inactive | > 100
5 | NC(=O)c1ncnn1[C@@H]1O[C@H](CO)[C@@H](N)[C@H]1O | inactive | > 100
6 | NNC(=O)c1ncn([C@@H]2O[C@H](CO)[C@@H](N)[C@H]2O)n1 | inactive | > 100

From ChEMBL document CHEMBL3244073, “1,2,4-Triazole amino nucleosides. 1-beta-D-3'-Amino-3'-deoxyribofuranosyl-1,2,4-triazole-3-carboxamide and related nucleosides” (1977)
